# Rad51 HR inh: blocks human Rad51 in homologous recombination; hRad51 DNA strand exchange, fluorescence dequenching; hit rate 0.085% among 200,000; AID 1385; Q06609; inhibition, % at 10 µM;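 active = inhibition above 40% at the single screening dose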;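 also: 0% = DMSO control wells and 100% = blanks with heterologous ssDNA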
# Target sequence (Q06609 whole entry, looked up): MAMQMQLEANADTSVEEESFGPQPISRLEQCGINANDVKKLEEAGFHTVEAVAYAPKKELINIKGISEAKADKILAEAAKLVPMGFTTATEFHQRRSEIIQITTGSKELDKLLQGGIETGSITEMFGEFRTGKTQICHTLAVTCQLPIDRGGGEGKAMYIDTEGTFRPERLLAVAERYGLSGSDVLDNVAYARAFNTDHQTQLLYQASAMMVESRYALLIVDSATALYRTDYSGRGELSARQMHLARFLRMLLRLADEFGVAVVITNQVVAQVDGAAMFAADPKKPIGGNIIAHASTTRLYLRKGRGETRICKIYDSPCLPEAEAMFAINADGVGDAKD
#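 material = hRad51 filaments on single-stranded DNA | reagent = Donor/quencher-labelled 47-bp dsDNA substrate | compound = 10 µM final, single point | schedule = strand-exchange reaction 15 min at room temperature | measured by = fluorescein emission 520 nm, excitation 485 nm | read-out basis = % inhibition versus plate control and blank means | benchmarks = plate controls and plate blanks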
# BB579 growth dn: yeast BB579 growth reduction in restrictive medium; AID 804; S. cerevisiae BB579 growth, OD615, 48 h; inhibition, % at 10 µM; hit rate 0.51% among 140,000;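 active = inhibition above a set limit, 3 SD over the mean compound inhibition, cut at about 44% in these data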
#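 Assay system – yeast BB579 (DeaD) · Dosing – single compound dose of 10 µM, 0.25% DMSO final · Detection – OD615 turbidity measurement · Buffer or medium – CSMM-D restrictive synthetic medium containing dextrose (glucose) · Benchmarks – positive control amphotericin B 10 µg/mL · Incubation – 48 h exposure, 30 °C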
# Yeast lifespan up: yeast lifespan extension. S. cerevisiae growth with nicotinamide, OD615; deaD strain in restrictive glucose medium. inhibition of the nicotinamide effect, % at 10 µM. hit rate 0.68% among 130,000;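 active = inhibition above a set limit, placed 3 SD over the median of all compounds, cut at about 26% in these data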;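 also: 0% = nicotinamide-treated wells and 100% = cells grown without nicotinamide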
#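 Measured by: optical density (absorbance) at 615 nm; System: modified budding yeast, DeaD strain; Medium: restrictive CSMM-D dextrose medium; Timing: 4 h preincubation then 48 h treatment at 30 °C.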
# Measles CPE: protection of cells from measles virus | protection (pct of control), % at 4 µM | Measles virus-infected cells, CPE protection, absorbance | hit rate 1.5% among 140,000; in the data active = protection mostly above about 24%, no sharp cut-off; inactive = mostly below about 26%
# HMGR II inh: E. faecalis class II HMG-CoA reductase inhibition. purified E. faecalis HMGR, NADPH absorbance 340 nm kinetic. inhibition, % at 10 µM. hit rate 0.41% among 190,000;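 active = inhibition above a set limit, the median over all tested compounds plus 3 SD, cut at about 9.5% in these data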;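 also: enzyme runs in reverse so mevalonate oxidation gives rising NADPH absorbance; 0% = complete reaction with DMSO and 100% = background rate lacking mevalonate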
# Arbovirus inh: arbovirus infection inhibition. arbovirus infection cell-based antiviral screen. inhibition, % at 10 µM. hit rate 0.37% among 200,000. AID 1251; in the data active = inhibition above about 30%
# Starred values were filed as active, the others as inactive; . = no result shown. Hits are enriched below; roughly 2.4% of the tested compounds scored in any of these assays.
SMILES,Rad51 HR inh,BB579 growth dn,Yeast lifespan up,Measles CPE,HMGR II inh,Arbovirus inh
CCc1ccccc1S(=O)(=O)Cc1ccc(C(=O)NCc2cccs2)o1,-5,.,.,.,9.8*,15
O=C(c1ccccc1C(=O)N1CCN(c2ccccc2)CC1)N1CCN(c2ccccc2)CC1,-9,-20,-17,17,0,-2
O=C1c2ccccc2NC(c2ccc(Cl)cc2Cl)N1O (configuration not stated),-5,-45,48,20,15*,-22
CCOC(=O)c1sc2nccc(OC)c2c1N=CNOC,14,.,.,.,-2,4
N#CCc1ccc(NS(=O)(=O)c2cccs2)cc1,3,-27,.,7,1,0
COc1cccc(OC)c1C(=O)Nc1cccnc1,3,.,.,.,5,6
CCOC(=O)CC(=O)CSc1nc2c(sc(=S)n2-c2ccc(OCC)cc2)c(=O)[nH]1,.,-36,14,8,-3,60*
C/C(O)=c1/ccc2cccc3nc(C)nc1c23,-2,69*,-30,113*,-2,-3
Nc1ccccc1NC1CCCCC1,-29,.,.,.,-8,0
Nc1nonc1C(=O)NCCN=Cc1ccccc1O,-4,0,-8,32,1,.
O=C(O)c1ccc(CSc2nc(-c3ccccc3)cc(C(F)(F)F)n2)cc1,10,-48,5,34*,-5,-4
Cc1ccnc2nc(C(=O)OCC(=O)Nc3ccccc3C(C)(C)C)nn12,28,.,.,.,-4,-2
O=C(CSc1cccc2cccnc12)N1CCCC1,3,19,-6,2,-8,-37
COc1ccc(NC(=O)Cn2nnc(-c3ccccc3F)n2)cc1,3,-48,-20,49*,4,0
CCOC(=O)CN(Cc1sccc1C)C(=O)Nc1ccc(OC)cc1OC,-1,20,0,3,2,5
C=CCN1C(c2ccccc2)=CS/C1=C(/C#N)c1nnc(N2CCOCC2)n1-c1ccccc1,2,-12,1,52*,-1,4
CC(=O)Nc1ccc2c(c1)OCO2,8,.,.,.,0,9
Cn1c(N2CCOCC2)c(/C=N/OC(=O)c2ccc(F)cc2)c2ccccc21,-1,85*,-23,5,4,-17
CC1CCN(c2nc(Cl)nc(Nc3ccc([N+](=O)[O-])cc3)n2)CC1,.,-44,-2,8,-6,-34
CCn1c(-c2nn(C)c(C)c2Cl)n[nH]c1=S,-1,-38,.,24,11*,2
COc1ccc(N(CC(=O)NN=C2CCCCCCC2)S(=O)(=O)c2ccccc2)cc1Cl,3,-24,-4,15,-2,5
O=C1CC2(CCCC2)C(=O)N1c1ccc(S(=O)(=O)NCC2CC2)cc1Cl,-17,.,.,.,.,.
Cc1cc(C)nc(N/N=C/C2=C(O)CC(c3ccc(F)cc3)CC2=O)n1 (configuration not stated),15,.,.,.,.,.
CCn1nc(CC(=O)Nc2nnc(CC(=O)N3CCCC3)s2)c2ccccc2c1=O,-6,-38,-7,4,-2,1
CC(Sc1nc2c(c(=O)n(C)c(=O)n2C)n1Cc1cc2c(cc1Cl)OCO2)C(=O)O (configuration not stated),1,-22,-24,53*,6,3
SMILES,Rad51 HR inh,BB579 growth dn,Yeast lifespan up,Measles CPE,HMGR II inh,Arbovirus inh
O=C(Nc1nnc(-c2ccc3c(c2)CCCC3)o1)c1c(F)cccc1F,-3,.,.,.,10*,5
O=C(NCc1cccs1)c1ccc(Cl)c(S(=O)(=O)N2CCCC2)c1,5,.,.,.,3,11
Cc1ccc(CNC(=O)/C=C/c2ccc(S(=O)(=O)N3CCOCC3)cc2)cc1,9,-36,9,3,-3,1
COc1cc(/C(C)=N/NC(=O)c2ccc(CSc3nncn3C)cc2)cc(OC)c1OC,-6,.,.,.,-4,0
O=C1CSC(=S)N1c1cccnc1,8,44*,-2,21,-4,3
CCCCNc1c(NC(C)=O)c(=O)oc2ccccc12,19,-47,1,6,1,-8
CCOC(=O)c1nn(-c2ccc(Cl)cc2)c2nc(Nc3ccccc3)cc(=O)n12,.,-33,-12,3,-4,42*
CC(C)(C)c1cc(C(c2cccnc2)N2CCN(CCO)CC2)cc(C(C)(C)C)c1O (configuration not stated),-9,96*,18,5,2,-24

# Bioassay records from PubChem.
